OX1R antag-1 = OX1R (human) antagonism; OX1R-expressing cells, FRET antagonist read-out; inhibition, % at 6.6 µM; 1.8% of 330,000 active; AID 485270; in the data active = inhibition mostly above about 38%, no sharp cut-off; inactive = mostly below about 40%
Target sequence (O43613 whole entry, looked up): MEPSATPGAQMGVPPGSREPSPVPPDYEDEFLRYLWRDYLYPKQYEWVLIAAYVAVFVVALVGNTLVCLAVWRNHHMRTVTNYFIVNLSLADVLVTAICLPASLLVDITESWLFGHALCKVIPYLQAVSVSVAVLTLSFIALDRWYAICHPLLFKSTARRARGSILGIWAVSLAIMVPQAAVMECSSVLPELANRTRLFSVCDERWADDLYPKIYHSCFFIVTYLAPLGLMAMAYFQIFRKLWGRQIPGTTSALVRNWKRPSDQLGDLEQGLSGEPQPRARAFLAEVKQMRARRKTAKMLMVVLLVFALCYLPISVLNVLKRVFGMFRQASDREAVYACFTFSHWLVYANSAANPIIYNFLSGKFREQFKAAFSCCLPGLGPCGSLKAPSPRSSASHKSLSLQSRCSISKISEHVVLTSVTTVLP
GPR7 antag = antagonists of human GPR7 (neuropeptides B/W receptor 1); GPR7-expressing cells, fluorescence antagonist assay; AID 1861; 1.1% of 290,000 active; inhibition, % at 4.4 µM; in the data active = inhibition above about 16%, passing the limit was not always enough;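 note: cells stimulated with the agonist NPW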
Target sequence (P48145 whole entry, looked up): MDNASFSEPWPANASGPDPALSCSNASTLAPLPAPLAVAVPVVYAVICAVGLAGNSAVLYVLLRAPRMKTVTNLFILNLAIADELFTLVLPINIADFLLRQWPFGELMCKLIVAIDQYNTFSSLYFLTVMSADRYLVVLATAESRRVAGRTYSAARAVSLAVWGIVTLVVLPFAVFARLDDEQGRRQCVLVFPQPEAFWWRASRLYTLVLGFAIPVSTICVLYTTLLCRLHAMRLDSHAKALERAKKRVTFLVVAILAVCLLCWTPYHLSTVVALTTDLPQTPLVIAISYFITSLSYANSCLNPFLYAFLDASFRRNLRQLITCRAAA
OX1R antag-2 = antagonists of human orexin 1 receptor; AID 434989; 0.43% of 330,000 active; CHO/OX1R cells, Fluo-8 calcium fluorescence, orexin A; O43613; inhibition, % at 5 µM;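 active = inhibition above its plate's threshold, mean inhibition of all tested compounds on the plate plus 3 SD, cut at about 37% in these data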
CHO parental Ca = signal in parental CHO cells, OX1R antagonist counter-screen; inhibition, % at 5.6 µM; 0.63% of 330,000 active; AID 463079; parental CHO-K1, ATP-induced calcium, Fluo-8 fluorescence;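 active = inhibition above that plate's mean sample inhibition plus 3 SD, cut at about 26% in these data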
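Assay system: untransfected parental CHO cell line. Also added: ATP agonist challenge. Dosing: one dose, 5.6 µM nominal. Measured by: Fluo-8 fluorescence. Read-out: % inhibition. Benchmarks: ATP wells versus no-ATP DMSO wells. Repeats: no replicates.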
TAAR1 antagonist = antagonists of human TAAR1; 1.5% of 360,000 active; CHO RD-HGA16 TAAR1, Fluo-8 calcium fluorescence, antagonist; inhibition, % at 3 µM; Q96RJ0;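 active = inhibition above a per-plate cutoff, the mean inhibition of test compounds on that plate plus 3 SD, cut at about 49% in these data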
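test system = CHO RD-HGA16 cells bearing hTAAR1 | replication = singlicate | controls = DMSO-only wells and EC80 β-PEA-stimulated wells | reagent = EC80 β-phenethylamine stimulus | read-out basis = percent inhibition of PEA-evoked calcium signal, max/basal emission ratio | schedule = seeding 17-24 h prior, 75-min 37 °C, 30-min RT dye loading | signal = kinetic Fluo-8 calcium fluorescence measurement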
TAAR1 ag = agonists of human TAAR1 | 0.99% of 360,000 active | CHO RD-HGA16 TAAR1, Fluo-8 calcium fluorescence; vehicle wells 0%, saturating PEA agonist 100% | AID 624467 | activation, % at 3 µM;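 active = activation above the mean activation of all test compounds in the run plus 3 SD, cut at about 38% in these data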
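Repeats: no replicates (n 1) | Material: CHO-derived RD-HGA16 cells with stable Gα16 and human TAAR1 | Technique: Kinetic Fluo-8 calcium fluorescence | Schedule: 17-24 h seeding, 75 min 37 °C dye, 30 min RT | Evaluation: % activation from peak over basal fluorescence ratio, DMSO-to-PEA scaled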
nonsel antag count = counter-screen for TAAR1 antagonists: nonselective antagonists; shares compounds with TAAR1 antagonist; 77% of 2,400 active; AID 651780; inhibition, % at 3 µM; counterscreen cell line, calcium fluorescence, antagonist mode; in the data active = inhibition above about 22%;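 note: CHO-Ga16 host cells stimulated with ATP at an EC80 level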
TAAR1 antag conf = confirmation of human TAAR1 antagonists; shares compounds with TAAR1 antagonist; inhibition, % at 3 µM; 40% of 2,400 active; TAAR1-expressing cells, fluorescence antagonist read-out; in the data active = inhibition above about 49%;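 note: CHO-Ga16 host cells challenged with agonist PEA near its EC80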
Ga16 nonsel ag = counter-screen for TAAR1 antagonists: nonselective Ga16 agonists | 18% of 2,400 active | Ga16-expressing cells, calcium fluorescence, agonist counterscreen | activation, % at 3 µM | shares compounds with TAAR1 antagonist | AID 651953; in the data active = activation above about 12%
TAAR1 ag counter = activates human TAAR1 in antagonist counter-screen; shares compounds with TAAR1 antagonist; hTAAR1 cell line, fluorescence activation, agonist mode; activation, % at 3 µM; 2% of 2,400 active; in the data active = activation above about 37%;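 note: CHO cells stably expressing TAAR1 with calcium dye readout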
Of the large screens only hits and unclear results are named; the others gave an inactive call (follow-up assays come after a bar, where shown). A selection: hits, their analogues and other compounds. The true share with any hit is near 4.6%.

O=C(NC1CCCC1)[C@@H]1CCCN1C(=O)[C@@H](NC(=O)N1CCOCC1)c1ccccc1	none (no result: OX1R antag-1, GPR7 antag, OX1R antag-2, CHO parental Ca)
COc1ccc(C(=O)NC(=S)N(C)C2CCCCC2)cc1Br	none
O=C(NCCCCc1ccccc1)c1cccc(NC(=O)C2CCCC2)c1	TAAR1 antagonist 64 (no result: OX1R antag-1, GPR7 antag, OX1R antag-2, CHO parental Ca) | nonsel antag count 25 | TAAR1 antag conf inactive | Ga16 nonsel ag inactive | TAAR1 ag counter inactive
CNC(=O)c1ccsc1NC(=O)c1sc2ccccc2c1Cl	OX1R antag-1 56, TAAR1 antagonist 71 | nonsel antag count 35 | TAAR1 antag conf 50 | Ga16 nonsel ag inactive | TAAR1 ag counter inactive
COc1cccc(-c2c(C(=O)N/N=C(\C)c3ccncc3)nnn2-c2nonc2N)c1	none
O=C1CSC(c2ccccc2)N1c1cccnc1 (centres undefined)	none
Cc1ccc(C(=O)N/N=c2\oc3ccccc3cc2C(N)=O)cc1	none
CC(=O)N1CCN(C(=O)c2cc(-c3cccc4ccccc34)nc3ccccc23)CC1	TAAR1 antagonist 67 | nonsel antag count 33 | TAAR1 antag conf inactive | Ga16 nonsel ag inactive | TAAR1 ag counter inactive
Cc1nc2c(C(=O)NCc3ccccc3Cl)c[nH]n2c(=O)c1Cl	none
COC(=O)c1c(NC(=O)c2ccccc2OC)sc(C(=O)N2CCOCC2)c1C	none
CCN=C1SC(C(=O)Nc2cccc(OCC)c2)CC(=O)N1CC (centres undefined)	TAAR1 antagonist 74 | nonsel antag count 36 | TAAR1 antag conf 60 | Ga16 nonsel ag inactive | TAAR1 ag counter inactive
CC(C)(C)c1ccc(OCc2ccc(C(=O)Nc3cccnc3)o2)cc1	CHO parental Ca 29.2, TAAR1 antagonist 75.0 | nonsel antag count 49.7 | TAAR1 antag conf 60.9 | Ga16 nonsel ag inactive | TAAR1 ag counter inactive
O=C(C[n+]1cc(-c2ccc(Cl)cc2)n2c1CCC2)Nc1nc(-c2ccc(F)cc2)cs1	none
COc1cccc(NC(=O)COc2ccc(Br)c(C)c2)c1	none
Cn1c(=O)oc2cc(S(=O)(=O)N3CCC(C(=O)NCc4ccccc4Cl)CC3)ccc21	none
CCCCc1nc2n[nH]c(N)c2c2c1CCCC2	none
CCCCS(=O)(=O)N1CCCc2nc(C)c(C)cc21	none (no result: OX1R antag-1, GPR7 antag, OX1R antag-2, CHO parental Ca)
CC1(C)CC(=O)c2c(O)cc(OCC(=O)Nc3ccc(S(N)(=O)=O)cc3)cc2O1	none
CC(C)C1C(=O)N(Cc2cn(CCC3OCCO3)nn2)CCS(=O)(=O)N1Cc1ccc(-c2ccc(Cl)cc2)cc1 (centres undefined)	TAAR1 antagonist 53 (no result: OX1R antag-1, GPR7 antag, OX1R antag-2, CHO parental Ca) | nonsel antag count 30 | TAAR1 antag conf inactive | Ga16 nonsel ag inactive | TAAR1 ag counter inactive
COc1ccc(CCNc2oc(COc3ccccc3F)nc2C#N)cc1	TAAR1 antagonist 65 | nonsel antag count 29 | TAAR1 antag conf 52 | Ga16 nonsel ag inactive | TAAR1 ag counter inactive
Cc1cccc(N2CCN(C(=O)c3ccc(Cl)c(NC4=NC5CS(=O)(=O)CC5S4)c3)CC2C)c1 (centres undefined)	TAAR1 antagonist 56 | nonsel antag count 26 | TAAR1 antag conf inactive | Ga16 nonsel ag inactive | TAAR1 ag counter inactive
O=C(NCCc1c[nH]c2ccccc12)/C(=C\c1cccnc1)NC(=O)c1ccccc1Br	TAAR1 antagonist 63.5 | nonsel antag count 31.2 | TAAR1 antag conf 52.6 | Ga16 nonsel ag inactive | TAAR1 ag counter inactive
CCN(CC(=O)Nc1ccc(NC(C)=O)cc1)C(=O)c1ccc(N(C)S(=O)(=O)c2ccc(C)cc2)cc1	TAAR1 antagonist 101.3 (no result: OX1R antag-1, GPR7 antag, OX1R antag-2, CHO parental Ca) | nonsel antag count inactive | TAAR1 antag conf inactive | Ga16 nonsel ag inactive | TAAR1 ag counter inactive
CCOC(=O)Cc1csc(NC(=O)c2ccc(N3CCOCC3)cc2[N+](=O)[O-])n1	TAAR1 antagonist 54.9 (no result: GPR7 antag) | nonsel antag count 37.6 | TAAR1 antag conf 52.9 | Ga16 nonsel ag inactive | TAAR1 ag counter inactive
COc1cccc(CN2CCN(C(=O)c3cc(-c4ccncc4)nc4ccc(C)cc34)CC2)c1	TAAR1 antagonist 77 | nonsel antag count 24 | TAAR1 antag conf inactive | Ga16 nonsel ag inactive | TAAR1 ag counter inactive
CCCS(=O)(=O)NC(=O)C1(C)CCN(C(=O)c2ccnc(Cl)c2)C1 (centres undefined)	none (no result: OX1R antag-1, GPR7 antag, OX1R antag-2, CHO parental Ca)
C=CCn1c(O)c(N=NC(=O)CNC(=O)c2ccco2)c2ccccc21	none
CCOC(=O)c1nn(-c2ccccc2)c(C(=O)OCC)c1N	none
O=C(COc1ccc(Cl)cc1)Nc1nc(-c2cccs2)cs1	TAAR1 antagonist 68 | nonsel antag count 23 | TAAR1 antag conf inactive | Ga16 nonsel ag inactive | TAAR1 ag counter inactive
CCCCN1CC[C@H]2C=CC[C@@H](C(=O)Nc3ccc(Cl)c(C(F)(F)F)c3)[C@H]2C1=O	none (no result: GPR7 antag)
COC(=O)c1ccc(CNC(=O)/C=C/[C@H]2O[C@@H](n3cc(C)c(=O)[nH]c3=O)C[C@@H]2O)cc1	none (no result: OX1R antag-1, GPR7 antag, OX1R antag-2, CHO parental Ca)
COc1ccc(CCNc2oc(COc3ccc(Br)cc3)nc2C#N)cc1OC	TAAR1 antagonist 93 | nonsel antag count 47 | TAAR1 antag conf 65 | Ga16 nonsel ag inactive | TAAR1 ag counter inactive
C=CC[C@@H](CC(=O)NCCO)C(=O)NC[C@H](OC(=O)[C@@H](CC=C)Cc1ccc(F)cc1)c1ccccc1	TAAR1 antagonist 78.0 (no result: GPR7 antag) | nonsel antag count 31.5 | TAAR1 antag conf 63.3 | Ga16 nonsel ag 12.7 | TAAR1 ag counter inactive
Cc1ccc(CSCC(=O)Nc2cc(S(=O)(=O)N3CCOCC3)ccc2OCC(F)(F)F)cc1	TAAR1 antagonist 81 (no result: OX1R antag-1, GPR7 antag, OX1R antag-2, CHO parental Ca) | nonsel antag count inactive | TAAR1 antag conf 62 | Ga16 nonsel ag inactive | TAAR1 ag counter inactive
CN(C)S(=O)(=O)c1cccc(NC(=O)COc2ccccc2C(=O)NCc2ccccc2)c1	TAAR1 antagonist 63 (no result: OX1R antag-1, GPR7 antag, OX1R antag-2, CHO parental Ca) | nonsel antag count 25 | TAAR1 antag conf inactive | Ga16 nonsel ag inactive | TAAR1 ag counter inactive
CC(=O)OC(C=C(C)C)C/C(C)=C/COc1c2ccoc2cc2oc(=O)ccc12 (centres undefined)	TAAR1 antagonist 70 (no result: OX1R antag-1, GPR7 antag, OX1R antag-2, CHO parental Ca) | nonsel antag count 28 | TAAR1 antag conf 54 | Ga16 nonsel ag inactive | TAAR1 ag counter inactive
O=C1O[C@@H](c2ccccc2)C[C@@H](O)C(=O)CCCc2ccccc21	none (no result: OX1R antag-1, GPR7 antag, OX1R antag-2, CHO parental Ca)
